ChEMBL document CHEMBL1165965, “Synthesis and structure-activity relationships of 1,2,3,4-tetrahydropyrido[2,3-b]pyrazines as potent and selective inhibitors of the anaplastic lymphoma kinase” (Bioorg Med Chem, 2010)

How the values were obtained:
[1] = molecular target: Tyrosine-protein kinase JAK2 (Homo sapiens) (UniProt O60674); test: Inhibition of JAK2 JH1 catalytic domain at 1 uM
Outline: (§1)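 Single-concentration screen on the Ambit KINOMEscan platform, run against a panel of 250–400 kinases. Per-kinase inhibition was also summarized as S(90), the fraction of kinases inhibited by more than 90%.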

[2] = molecular target: Mitogen-activated protein kinase kinase kinase kinase 4 (Homo sapiens) (UniProt O95819); test: Inhibition of MAP4K4 at 1 uM; outline: as §1
[3] = molecular target: T1, Serine/threonine-protein kinase Nek2 (Homo sapiens) (UniProt P51955); test: Inhibition of NEK2 at 1 uM
T1 sequence (whole entry): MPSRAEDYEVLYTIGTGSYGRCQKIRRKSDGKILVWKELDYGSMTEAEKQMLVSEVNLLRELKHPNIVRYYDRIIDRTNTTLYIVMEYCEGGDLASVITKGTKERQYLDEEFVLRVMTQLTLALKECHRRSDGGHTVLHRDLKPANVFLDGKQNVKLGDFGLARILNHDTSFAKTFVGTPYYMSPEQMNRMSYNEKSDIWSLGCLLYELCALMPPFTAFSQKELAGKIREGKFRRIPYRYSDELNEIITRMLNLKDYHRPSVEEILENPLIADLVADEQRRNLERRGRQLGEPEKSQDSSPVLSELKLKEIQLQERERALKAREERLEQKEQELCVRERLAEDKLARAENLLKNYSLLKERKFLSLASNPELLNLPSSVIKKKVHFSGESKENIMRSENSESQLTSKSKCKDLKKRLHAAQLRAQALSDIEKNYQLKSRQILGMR

[4] = molecular target: Serine/threonine-protein kinase Nek7 (Homo sapiens) (UniProt Q8TDX7); test: Inhibition of NEK7 at 1 uM
Serine/threonine-protein kinase Nek7 (Homo sapiens), sequence (Q8TDX7 whole entry, looked up): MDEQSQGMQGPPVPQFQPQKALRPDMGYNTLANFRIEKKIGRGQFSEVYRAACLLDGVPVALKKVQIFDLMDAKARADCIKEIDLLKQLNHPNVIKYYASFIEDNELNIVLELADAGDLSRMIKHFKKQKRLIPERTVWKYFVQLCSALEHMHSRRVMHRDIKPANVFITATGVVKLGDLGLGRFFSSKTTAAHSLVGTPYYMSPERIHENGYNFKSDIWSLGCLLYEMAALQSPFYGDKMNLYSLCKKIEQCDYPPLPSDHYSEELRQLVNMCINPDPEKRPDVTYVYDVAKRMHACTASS

[5] = molecular target: Cyclin-dependent kinase 15 (Homo sapiens) (UniProt Q96Q40); test: Inhibition of PFTAIRE2 at 1 uM
Cyclin-dependent kinase 15 (Homo sapiens), sequence (Q96Q40 whole entry, canonical isoform): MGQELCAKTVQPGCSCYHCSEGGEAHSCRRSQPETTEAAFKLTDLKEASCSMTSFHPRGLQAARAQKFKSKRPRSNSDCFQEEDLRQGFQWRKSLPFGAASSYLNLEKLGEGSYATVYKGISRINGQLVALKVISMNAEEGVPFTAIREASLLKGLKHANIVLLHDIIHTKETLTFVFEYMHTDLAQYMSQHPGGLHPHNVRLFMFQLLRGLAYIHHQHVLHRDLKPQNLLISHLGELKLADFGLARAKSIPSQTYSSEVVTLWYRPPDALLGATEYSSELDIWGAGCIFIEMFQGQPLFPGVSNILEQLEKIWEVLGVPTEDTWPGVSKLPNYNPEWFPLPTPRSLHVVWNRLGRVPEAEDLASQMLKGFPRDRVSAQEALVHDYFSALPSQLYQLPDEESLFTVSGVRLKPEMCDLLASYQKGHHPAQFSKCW

[6] = test system: Phosphatidylinositol 4,5-bisphosphate 3-kinase catalytic subunit alpha isoform (Homo sapiens), P42336 [C420R]; test: Inhibition of PIK3CA C420R mutant at 1 uM
[7] = test system: Phosphatidylinositol 4,5-bisphosphate 3-kinase catalytic subunit alpha isoform (Homo sapiens), P42336 [M1043I]; test: Inhibition of PIK3CA M1043I mutant at 1 uM
Phosphatidylinositol 4,5-bisphosphate 3-kinase catalytic subunit alpha isoform (Homo sapiens), P42336 [M1043I], sequence (P42336 whole entry M1043I, canonical isoform): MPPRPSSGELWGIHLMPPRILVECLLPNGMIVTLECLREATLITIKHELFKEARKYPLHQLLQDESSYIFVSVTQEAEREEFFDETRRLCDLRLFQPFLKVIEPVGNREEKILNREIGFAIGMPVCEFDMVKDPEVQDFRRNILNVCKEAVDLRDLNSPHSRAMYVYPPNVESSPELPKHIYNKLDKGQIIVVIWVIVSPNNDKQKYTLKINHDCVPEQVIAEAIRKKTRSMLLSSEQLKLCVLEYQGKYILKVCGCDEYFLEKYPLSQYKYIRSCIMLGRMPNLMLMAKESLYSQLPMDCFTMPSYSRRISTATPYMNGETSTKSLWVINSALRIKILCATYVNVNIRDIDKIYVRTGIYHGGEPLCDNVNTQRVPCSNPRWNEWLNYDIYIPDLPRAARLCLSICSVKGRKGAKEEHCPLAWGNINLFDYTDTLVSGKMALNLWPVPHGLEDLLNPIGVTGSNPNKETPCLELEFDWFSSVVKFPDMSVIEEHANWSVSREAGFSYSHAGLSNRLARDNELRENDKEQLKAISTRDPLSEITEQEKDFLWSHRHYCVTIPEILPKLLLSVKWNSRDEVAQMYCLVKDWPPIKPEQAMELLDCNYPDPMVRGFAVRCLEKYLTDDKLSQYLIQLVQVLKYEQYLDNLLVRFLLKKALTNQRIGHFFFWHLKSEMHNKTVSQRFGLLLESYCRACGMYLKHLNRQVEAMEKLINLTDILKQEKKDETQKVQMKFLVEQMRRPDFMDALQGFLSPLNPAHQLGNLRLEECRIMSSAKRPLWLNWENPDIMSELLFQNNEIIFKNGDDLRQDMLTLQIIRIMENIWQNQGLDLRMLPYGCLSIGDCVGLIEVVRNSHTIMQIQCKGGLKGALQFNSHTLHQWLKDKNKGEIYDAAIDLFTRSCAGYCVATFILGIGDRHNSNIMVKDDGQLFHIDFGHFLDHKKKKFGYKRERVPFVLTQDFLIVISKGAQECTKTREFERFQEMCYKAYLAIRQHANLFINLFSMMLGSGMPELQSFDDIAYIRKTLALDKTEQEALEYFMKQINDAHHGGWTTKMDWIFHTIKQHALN

[8] = molecular target: T2, Receptor-interacting serine/threonine-protein kinase 4 (Homo sapiens) (UniProt P57078); test: Inhibition of RIPK4 at 1 uM
T2 sequence (whole entry): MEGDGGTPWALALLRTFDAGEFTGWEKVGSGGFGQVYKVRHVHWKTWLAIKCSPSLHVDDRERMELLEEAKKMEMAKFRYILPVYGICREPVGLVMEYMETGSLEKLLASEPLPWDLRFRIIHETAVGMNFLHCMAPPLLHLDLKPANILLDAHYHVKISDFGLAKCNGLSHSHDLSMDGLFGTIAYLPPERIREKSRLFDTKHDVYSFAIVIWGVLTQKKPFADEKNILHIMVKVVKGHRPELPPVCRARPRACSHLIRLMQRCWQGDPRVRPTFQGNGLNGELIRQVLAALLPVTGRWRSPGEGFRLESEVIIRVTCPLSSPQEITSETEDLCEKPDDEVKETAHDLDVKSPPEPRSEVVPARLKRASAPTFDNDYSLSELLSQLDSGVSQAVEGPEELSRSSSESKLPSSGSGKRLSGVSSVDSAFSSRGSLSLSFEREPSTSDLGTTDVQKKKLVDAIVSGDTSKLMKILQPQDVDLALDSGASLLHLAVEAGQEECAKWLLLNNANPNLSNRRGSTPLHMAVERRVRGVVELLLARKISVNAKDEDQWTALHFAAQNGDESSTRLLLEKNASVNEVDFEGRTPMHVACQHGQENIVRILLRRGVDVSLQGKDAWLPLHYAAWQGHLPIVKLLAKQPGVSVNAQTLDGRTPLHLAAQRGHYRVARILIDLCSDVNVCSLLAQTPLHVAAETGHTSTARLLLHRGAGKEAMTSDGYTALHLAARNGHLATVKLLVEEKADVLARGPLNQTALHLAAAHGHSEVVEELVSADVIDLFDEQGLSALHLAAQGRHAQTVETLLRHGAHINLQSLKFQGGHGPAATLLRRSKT

[9] = molecular target: Serine/threonine-protein kinase SBK1 (Homo sapiens) (UniProt Q52WX2); test: Inhibition of SBK1 at 1 uM
Serine/threonine-protein kinase SBK1 (Homo sapiens), sequence (Q52WX2 whole entry): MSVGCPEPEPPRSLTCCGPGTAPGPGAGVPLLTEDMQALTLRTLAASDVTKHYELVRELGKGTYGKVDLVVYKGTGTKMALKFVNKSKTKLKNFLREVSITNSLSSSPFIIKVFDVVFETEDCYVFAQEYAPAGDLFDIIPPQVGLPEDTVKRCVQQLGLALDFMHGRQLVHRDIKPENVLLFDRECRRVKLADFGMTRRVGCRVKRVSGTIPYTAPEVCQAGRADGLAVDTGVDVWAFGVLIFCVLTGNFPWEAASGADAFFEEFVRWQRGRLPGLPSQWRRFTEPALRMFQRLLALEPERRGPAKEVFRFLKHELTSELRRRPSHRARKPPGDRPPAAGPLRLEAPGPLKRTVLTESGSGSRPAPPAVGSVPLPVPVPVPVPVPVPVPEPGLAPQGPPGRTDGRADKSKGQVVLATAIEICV

[10] = test system: Tyrosine-protein kinase ABL1 (Homo sapiens), P00519 [T315I]; test: Inhibition of ABL1 T315I mutant at 1 uM
Outline: (§2)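 Ambit KINOMEscan screen at a single concentration across a 250–400 kinase panel, recorded as percent inhibition. Selectivity was expressed as S(90), the fraction of kinases inhibited >90%.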

[11] = molecular target: Activin receptor type-1-like (Homo sapiens) (UniProt P37023); test: Inhibition of ACVRL1 at 1 uM; outline: as §2
Activin receptor type-1-like (Homo sapiens), sequence (P37023 whole entry): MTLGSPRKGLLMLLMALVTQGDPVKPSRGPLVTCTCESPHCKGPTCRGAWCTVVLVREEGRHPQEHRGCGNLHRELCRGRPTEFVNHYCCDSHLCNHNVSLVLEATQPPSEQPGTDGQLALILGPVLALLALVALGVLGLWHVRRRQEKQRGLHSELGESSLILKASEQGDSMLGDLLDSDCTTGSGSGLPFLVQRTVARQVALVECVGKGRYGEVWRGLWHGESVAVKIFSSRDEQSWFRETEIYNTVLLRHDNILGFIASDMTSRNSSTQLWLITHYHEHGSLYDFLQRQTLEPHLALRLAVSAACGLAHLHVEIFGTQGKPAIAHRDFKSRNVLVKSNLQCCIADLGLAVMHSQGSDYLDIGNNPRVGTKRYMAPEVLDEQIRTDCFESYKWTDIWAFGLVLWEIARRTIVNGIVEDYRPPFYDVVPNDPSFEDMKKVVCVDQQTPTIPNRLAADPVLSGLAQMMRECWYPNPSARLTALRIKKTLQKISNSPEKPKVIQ

[12] = molecular target: Calcium/calmodulin-dependent protein kinase type 1D (Homo sapiens) (UniProt Q8IU85); test: Inhibition of CAMK1D at 1 uM; outline: as §2
Calcium/calmodulin-dependent protein kinase type 1D (Homo sapiens), sequence (Q8IU85 whole entry, looked up): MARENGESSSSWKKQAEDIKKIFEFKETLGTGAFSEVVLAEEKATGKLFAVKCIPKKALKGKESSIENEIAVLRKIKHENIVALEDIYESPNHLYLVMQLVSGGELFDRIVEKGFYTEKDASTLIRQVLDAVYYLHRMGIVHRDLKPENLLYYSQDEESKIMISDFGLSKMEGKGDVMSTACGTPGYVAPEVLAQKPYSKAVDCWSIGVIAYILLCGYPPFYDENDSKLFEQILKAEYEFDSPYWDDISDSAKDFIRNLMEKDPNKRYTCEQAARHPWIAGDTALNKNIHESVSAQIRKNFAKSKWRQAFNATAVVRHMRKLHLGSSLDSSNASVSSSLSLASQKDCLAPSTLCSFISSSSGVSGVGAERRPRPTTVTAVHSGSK

[13] = molecular target: T3, Cyclin-dependent kinase 11A (Homo sapiens) (UniProt Q9UQ88); test: Inhibition of CDC2L2 at 1 uM
T3 sequence (whole entry): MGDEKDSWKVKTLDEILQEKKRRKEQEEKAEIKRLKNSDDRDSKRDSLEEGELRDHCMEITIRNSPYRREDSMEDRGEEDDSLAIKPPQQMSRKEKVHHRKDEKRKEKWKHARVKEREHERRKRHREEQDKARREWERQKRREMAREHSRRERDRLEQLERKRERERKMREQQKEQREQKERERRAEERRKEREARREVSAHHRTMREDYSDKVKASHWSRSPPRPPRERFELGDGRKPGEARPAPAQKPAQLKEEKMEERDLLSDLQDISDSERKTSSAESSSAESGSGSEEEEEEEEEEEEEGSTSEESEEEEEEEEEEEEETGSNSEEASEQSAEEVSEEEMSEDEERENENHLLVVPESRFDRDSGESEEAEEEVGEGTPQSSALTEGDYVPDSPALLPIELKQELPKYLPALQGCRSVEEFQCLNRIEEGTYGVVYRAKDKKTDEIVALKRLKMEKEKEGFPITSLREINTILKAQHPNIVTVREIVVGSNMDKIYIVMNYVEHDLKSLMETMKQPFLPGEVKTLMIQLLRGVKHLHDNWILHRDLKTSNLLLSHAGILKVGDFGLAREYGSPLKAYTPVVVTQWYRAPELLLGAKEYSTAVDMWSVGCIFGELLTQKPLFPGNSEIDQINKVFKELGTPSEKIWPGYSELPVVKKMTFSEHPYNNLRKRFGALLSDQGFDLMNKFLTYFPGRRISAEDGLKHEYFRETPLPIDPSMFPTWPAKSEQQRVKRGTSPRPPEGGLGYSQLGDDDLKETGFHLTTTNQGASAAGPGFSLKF

[14] = molecular target: Cyclin-dependent kinase 3 (Homo sapiens) (UniProt Q00526); test: Inhibition of CDK3 at 1 uM
Cyclin-dependent kinase 3 (Homo sapiens), sequence (Q00526 whole entry, looked up): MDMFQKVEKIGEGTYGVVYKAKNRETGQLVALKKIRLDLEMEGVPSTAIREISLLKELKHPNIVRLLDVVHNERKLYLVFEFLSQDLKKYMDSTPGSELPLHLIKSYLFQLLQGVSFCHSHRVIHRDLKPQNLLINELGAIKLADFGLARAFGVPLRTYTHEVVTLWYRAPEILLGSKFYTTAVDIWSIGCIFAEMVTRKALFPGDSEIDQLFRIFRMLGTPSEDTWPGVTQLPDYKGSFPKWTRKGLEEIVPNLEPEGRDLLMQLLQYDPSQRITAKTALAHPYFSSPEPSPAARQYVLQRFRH

[15] = molecular target: Cyclin-dependent kinase 7 (Homo sapiens) (UniProt P50613); test: Inhibition of CDK7 at 1 uM
Cyclin-dependent kinase 7 (Homo sapiens), sequence (P50613 whole entry): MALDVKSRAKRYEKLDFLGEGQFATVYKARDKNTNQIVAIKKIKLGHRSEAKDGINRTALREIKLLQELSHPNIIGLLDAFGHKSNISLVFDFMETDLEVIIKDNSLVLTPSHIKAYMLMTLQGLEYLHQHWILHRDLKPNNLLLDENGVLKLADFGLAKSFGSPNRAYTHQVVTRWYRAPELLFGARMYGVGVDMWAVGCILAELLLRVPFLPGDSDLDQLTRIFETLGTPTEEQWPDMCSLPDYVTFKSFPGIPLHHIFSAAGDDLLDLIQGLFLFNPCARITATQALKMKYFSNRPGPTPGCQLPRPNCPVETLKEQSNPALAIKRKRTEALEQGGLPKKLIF

Tyrosine-protein kinase JAK2 (Homo sapiens), sequence (O60674 whole entry, the tested form may be a part): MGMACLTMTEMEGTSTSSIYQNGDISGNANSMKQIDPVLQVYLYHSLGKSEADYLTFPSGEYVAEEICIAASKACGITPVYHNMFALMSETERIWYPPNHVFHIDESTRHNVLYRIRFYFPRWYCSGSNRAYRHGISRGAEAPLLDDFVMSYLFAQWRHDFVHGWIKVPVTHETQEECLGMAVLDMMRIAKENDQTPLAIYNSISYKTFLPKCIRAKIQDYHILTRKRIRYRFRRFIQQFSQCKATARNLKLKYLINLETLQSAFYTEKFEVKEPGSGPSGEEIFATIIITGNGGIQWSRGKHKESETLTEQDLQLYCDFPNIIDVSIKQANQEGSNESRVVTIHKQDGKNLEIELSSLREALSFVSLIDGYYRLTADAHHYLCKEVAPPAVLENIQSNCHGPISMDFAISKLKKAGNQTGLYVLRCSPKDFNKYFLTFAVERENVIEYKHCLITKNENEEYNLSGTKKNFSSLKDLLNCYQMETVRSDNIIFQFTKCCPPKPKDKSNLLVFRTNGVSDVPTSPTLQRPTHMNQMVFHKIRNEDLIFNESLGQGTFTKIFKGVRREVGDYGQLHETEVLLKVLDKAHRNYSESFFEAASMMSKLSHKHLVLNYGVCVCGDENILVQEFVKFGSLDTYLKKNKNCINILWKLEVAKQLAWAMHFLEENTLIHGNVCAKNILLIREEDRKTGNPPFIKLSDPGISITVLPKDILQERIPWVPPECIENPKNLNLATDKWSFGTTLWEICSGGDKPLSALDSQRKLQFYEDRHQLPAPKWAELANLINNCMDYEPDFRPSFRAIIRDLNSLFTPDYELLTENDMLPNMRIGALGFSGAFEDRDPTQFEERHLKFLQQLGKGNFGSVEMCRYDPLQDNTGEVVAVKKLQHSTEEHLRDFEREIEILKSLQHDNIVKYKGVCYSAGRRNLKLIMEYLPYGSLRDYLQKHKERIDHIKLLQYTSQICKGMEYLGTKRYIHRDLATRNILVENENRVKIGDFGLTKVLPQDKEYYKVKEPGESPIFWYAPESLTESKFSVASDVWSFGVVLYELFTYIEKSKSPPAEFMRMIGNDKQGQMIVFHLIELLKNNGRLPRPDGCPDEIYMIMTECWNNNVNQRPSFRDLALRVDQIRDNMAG

Row | Compound | inhibition [1] | inhibition [2] | inhibition [3] | inhibition [4] | inhibition [5] | inhibition [6] | inhibition [7] | inhibition [8] | inhibition [9] | inhibition [10] | inhibition [11] | inhibition [12] | inhibition [13] | inhibition [14] | inhibition [15]
1 | CC(=O)N1CCN(c2cc(-c3cnc4c(c3)N(Cc3cc(Cl)ccc3C(F)(F)F)CCN4)ccn2)CC1 | 96% | < 50% | < 50% | < 50% | < 50% | < 50% | < 50% | < 50% | < 50% | < 50% | < 50% | < 50% | < 50% | < 50% | < 50%
2 | CN1CCN(c2ccc(-c3cnc4c(c3)N(Cc3cc(F)ccc3F)CCN4)cn2)CC1 | 94.7% | < 50% | < 50% | < 50% | < 50% | < 50% | < 50% | < 50% | < 50% | 80.4% | < 50% | < 50% | < 50% | < 50% | < 50%
3 | CN1CCN(c2ccc(-c3cnc4c(c3)N(Cc3cc(Cl)ccc3Cl)CCN4)cn2)CC1 | 95% | < 50% | < 50% | < 50% | < 50% | < 50% | < 50% | < 50% | < 50% | < 50% | < 50% | < 50% | < 50% | < 50% | < 50%
4 | COC1CCN(C(=O)c2ccc(-c3cnc4c(c3)N(Cc3cc(Cl)ccc3C(F)(F)F)CCN4)cc2)CC1 |  | < 50% | < 50% |  |  |  |  |  |  | < 50% | < 50% | < 50% |  |  | 
5 | CN1CCN(c2ccc(-c3cnc4c(c3)N(Cc3c(F)ccc(F)c3Cl)CCN4)cn2)CC1 | 77% | 76% | < 50% | < 50% | < 50% | < 50% | < 50% | < 50% | < 50% | 95% | < 50% | < 50% | < 50% | < 50% | < 50%
6 | O=C(c1ccc(-c2cnc3c(c2)N(Cc2cc(Cl)ccc2C(F)(F)F)CCN3)cc1)N1CCC(N2CCCC2)CC1 | 99.5% | < 50% | < 50% |  |  |  |  |  |  | 83.2% | < 50% | < 50% |  |  | 

Next, values leading:

Row | inhibition [1] | inhibition [2] | inhibition [3] | inhibition [4] | inhibition [5] | inhibition [6] | inhibition [7] | inhibition [8] | inhibition [9] | inhibition [10] | inhibition [11] | inhibition [12] | inhibition [13] | inhibition [14] | inhibition [15] | Compound
7 | 95.1% | < 50% | < 50% |  |  |  |  |  |  |  | < 50% | < 50% |  |  |  | O=C(O)c1ccc(-c2cnc3c(c2)N(Cc2cc(Cl)ccc2C(F)(F)F)CCN3)cc1
8 | 96.3% | < 50% | < 50% |  |  |  |  |  |  | < 50% | < 50% | < 50% |  |  |  | O=C(c1ccc(-c2cnc3c(c2)N(Cc2cc(Cl)ccc2C(F)(F)F)CCN3)cc1)N1CCCCC1
9 | 94% | < 50% | < 50% | < 50% | < 50% | < 50% | < 50% | < 50% | < 50% | < 50% | < 50% | < 50% | < 50% | < 50% | < 50% | CN1CCN(c2ccc(-c3cnc4c(c3)N(Cc3cc(Cl)ccc3C(F)(F)F)CCN4)cn2)CC1
10 | 97% | < 50% | < 50% | < 50% | < 50% | < 50% | < 50% | < 50% | < 50% | < 50% | < 50% | < 50% | < 50% | < 50% | < 50% | FC(F)(F)c1ccc(Cl)cc1CN1CCNc2ncc(-c3ccnc(N4CCNCC4)c3)cc21
